Experimental data reported in ChEMBL document CHEMBL1123670, “Inhibitors of cyclic AMP phosphodiesterase. 2. Structural variations of N-cyclohexyl-N-methyl-4-[(1,2,3,5-tetrahydro- 2-oxoimidazo[2,1-b]quinazolin-7-yl)-oxy]butyramide (RS-82856)” (J Med Chem, 1987).

How the values were obtained:
Phosphodiesterase 3 = Phosphodiesterase 3 (Homo sapiens, UniProt Q14432+Q13370); test: In vitro inhibition of cyclic AMP phosphodiesterase from human platelets
[1] = Inhibition of ADP-induced platelet aggregation; type: functional
Summary of the method: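 ADP-induced platelet aggregation. Read-out is the rate of change in percentage transmission of the primary aggregation phase after 5 min incubation. Each agent tested at five concentrations in triplicate, with experiments repeated at least twice using platelets from different donors. IC50 (μM) determined graphically.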

Homo sapiens = organism: Homo sapiens; test: Ratio of IC50 of inhibition of platelet aggregation to IC50 of inhibition of platelet PDE (Efficacy index); type: functional
Summary of the method: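 Efficacy index is the IC50 for inhibition of ADP-induced platelet aggregation divided by the IC50 for human platelet PDE inhibition. Both IC50s come from graphical dose-response curves (five concentrations, triplicate).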

[2] = target: Phosphodiesterase; PDE3 & PDE4 (Homo sapiens) (UniProt P27815+Q14432+Q08499+Q07343+Q13370+Q08493); test: In vivo inhibition of cyclic AMP phosphodiesterase from dog heart
Summary of the method: (§1)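 Cyclic AMP phosphodiesterase prepared from human platelets (IC50, nM) or from rat or dog heart tissue (IC25, nM). Each agent tested at five inhibitor concentrations in triplicate. IC50/IC25 read graphically from the dose-response curve.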

[3] = In vivo inhibition of cyclic AMP phosphodiesterase from rat heart; conditions: in the assay text read “In vitro” for “In vivo”
Summary of the method: as §1

[4] = Canis lupus familiaris; in the assay text read “In vitro” for “In vivo”; target entry is the homologue from another species
[5] = Canis lupus familiaris; target entry is the homologue from another species; in the assay text read “In vitro” for “In vivo”

SMILES	IC50 (Phosphodiesterase 3)	IC50 [1]	Ratio (Homo sapiens)	IC25 [2, 4]	IC25 [2, 5]	IC25 [3]
CN(C(=O)CCCCc1ccc2c(c1)CN1CC(=O)NC1=N2)C1CCCCC1	0.2 µM	6.6 µM	33	0.22 µM		
CN(C(=O)CCCOc1ccc2c(c1)CN1CC(=O)NC1=N2)C1CCCC1	0.048 µM	1.45 µM	30		0.025 µM	
CN(C(=O)CCCOc1ccc2c(c1)CN1C(=O)CNC1=N2)C1CCCCC1	15 µM	120 µM	8	1.6 µM		
CN(C(=O)CCCOc1ccc2c(c1)CN1C(=N2)NC(=O)C1(C)C)C1CCCCC1	0.47 µM	4.3 µM	9	2.4 µM		
NC(=O)CCCOc1ccc2c(c1)CN1CC(=O)NC1=N2	0.69 µM	47 µM	68		0.38 µM	
O=C(O)CN(C(=O)CCCOc1ccc2c(c1)CN1CC(=O)NC1=N2)C1CCCCC1	0.005 µM	5.2 µM	1040			0.1 µM
NC(=O)CN(C(=O)CCCOc1ccc2c(c1)CN1CC(=O)NC1=N2)C1CCCCC1	0.011 µM	20 µM	1818		0.1 µM	
O=C1CN2Cc3cc(OCCCC(=O)N(C4CCCCC4)C4CCCCC4)ccc3N=C2N1	0.00145 µM	0.42 µM	300			0.016 µM
C[C@@H]1C(=O)NC2=Nc3ccc(OCCCC(=O)N(C)C4CCCCC4)cc3CN21	0.0054 µM	0.36 µM	66		0.027 µM	
O=C1CN2Cc3cc(OCCCC(=O)N(CCCO)C4CCCCC4)ccc3N=C2N1	0.006 µM	1.7 µM	283	0.017 µM		
O=C1CN2Cc3cc(OCCCC(=O)N(CCn4ccnc4)C4CCCCC4)ccc3N=C2N1	0.0056 µM	3.6 µM	642	0.007 µM		
CN(C(=O)COc1ccc2c(c1)CN1CC(=O)NC1=N2)C1CCCCC1	0.82 µM	7 µM	8.5			4.4 µM
CCOC(=O)CCCOc1ccc2c(c1)CN1CC(=O)NC1=N2	0.24 µM	1.6 µM	6.7		0.44 µM	
CN(C(=O)CCCSc1ccc2c(c1)CN1CC(=O)NC1=N2)C1CCCCC1	0.14 µM	25 µM	178	0.26 µM		
CN(C(=O)OCCOc1ccc2c(c1)CN1CC(=O)NC1=N2)C1CCCCC1	0.013 µM	1.5 µM	115	0.058 µM		
O=C1CN2Cc3cc(OCCCC(=O)N4CCCCC4)ccc3N=C2N1	0.26 µM	14.5 µM	56			1.5 µM
CN(C(=O)NCCOc1ccc2c(c1)CN1CC(=O)NC1=N2)C1CCCCC1	0.017 µM	8.6 µM	506	0.78 µM		
CC1c2cc(OCCCC(=O)N(C)C3CCCCC3)ccc2NC2=NC(=O)CN21 (centres undefined)	0.0059 µM	0.13 µM	22	0.014 µM		
O=C1CN2Cc3cc(OCCCC(=O)N(CCCCO)C4CCCCC4)ccc3N=C2N1	0.0064 µM	4 µM	625		0.0072 µM	
CC(O)[C@@H]1C(=O)NC2=Nc3ccc(OCCCC(=O)N(C)C4CCCCC4)cc3CN21 (some centres undefined)	1.6 µM	54 µM	34	3.7 µM		
CN(C(=O)CCCOc1ccc2c(c1)CN1CC(=O)NC1=N2)C(c1ccccc1)c1ccccc1	0.015 µM	9.2 µM	613			0.06 µM
CC[C@@H]1C(=O)NC2=Nc3ccc(OCCCC(=O)N(C)C4CCCCC4)cc3CN21	0.37 µM	5.6 µM	15	0.62 µM		
CN(C(=O)CCCCCOc1ccc2c(c1)CN1CC(=O)NC1=N2)C1CCCCC1	0.012 µM	1.9 µM	158			0.021 µM
O=C1CN2Cc3cc(OCCCC(=O)OC4CCCCC4)ccc3N=C2N1	0.018 µM	3.4 µM	168	0.043 µM		
CC[C@H]1C(=O)NC2=Nc3ccc(OCCCC(=O)N(C)C4CCCCC4)cc3CN21	0.58 µM	8.2 µM	14		0.45 µM	
CN(C)C(=O)CCCOc1ccc2c(c1)CN1CC(=O)NC1=N2	1.2 µM	90 µM	75			

SMILES	IC50 (Phosphodiesterase 3)	IC50 [1]	Ratio (Homo sapiens)	IC25 [2, 4]	IC25 [2, 5]	IC25 [3]
CN(C(=O)CCCOc1ccc2c(c1)CN1C(=N2)NC(=O)C12CC2)C1CCCCC1	0.76 µM	50 µM	66	3.7 µM		
CN(C(=O)CCCOc1ccc2c(c1)CN1CC(=O)NC1=N2)C1CCCCCCC1	0.0022 µM	0.19 µM	86	0.0016 µM		
CN(C(=O)CCCOc1ccc2c(c1Cl)CN1CC(=O)NC1=N2)C1CCCCC1	0.014 µM	1.1 µM	79		0.1 µM	
CC(C)N(C(=O)CCCOc1ccc2c(c1)CN1CC(=O)NC1=N2)C1CCCCC1	0.0032 µM	0.26 µM	81	0.015 µM		
CN(C(=O)CCCOc1ccc2c(c1)CN1C(=O)C(=O)NC1=N2)C1CCCCC1	4.4 µM	150 µM	34	1.7 µM		
C=c1c(=O)[nH]c2n1Cc1cc(OCCCC(=O)N(C)C3CCCCC3)ccc1N=2	0.0027 µM	0.15 µM	55.5	0.045 µM		
O=C1CN2Cc3cc(OCCCc4nnnn4C4CCCCC4)ccc3N=C2N1	0.0045 µM	1 µM	222	0.018 µM		
COC(=O)CN(C(=O)CCCOc1ccc2c(c1)CN1CC(=O)NC1=N2)C1CCCCC1	0.002 µM	0.7 µM	350		0.01 µM	
CCN(C(=O)CCCOc1ccc2c(c1)CN1CC(=O)NC1=N2)C1CCCCC1	0.0015 µM	0.18 µM	120		0.0052 µM	
O=C1CN2Cc3cc(OCCCC(=O)NC4CCCCC4)ccc3N=C2N1	0.072 µM	10 µM	139	0.18 µM		
O=C1CN2Cc3cc(OCCCC(=O)N(C(CO)CO)C4CCCCC4)ccc3N=C2N1	0.012 µM	82 µM	6833		0.026 µM	
O=C1CN2Cc3cc(OCCCC(=O)N(CCCCCCO)C4CCCCC4)ccc3N=C2N1	0.0036 µM	4 µM	1111		0.002 µM	
C[C@H]1C(=O)NC2=Nc3ccc(OCCCC(=O)N(C)C4CCCCC4)cc3CN21	0.026 µM	0.47 µM	18		0.078 µM	
CN(C(=O)CCCOc1ccc2c(c1)CN1CC(=O)NC1=N2)C1CCCCCC1	0.001 µM	0.25 µM	250		0.0042 µM	
CN(C(=O)CCCOc1ccc2c(c1)CN1CCC(=O)NC1=N2)C1CCCCC1	0.13 µM	1.9 µM	14.6		0.1 µM	
CC(O)[C@H]1C(=O)NC2=Nc3ccc(OCCCC(=O)N(C)C4CCCCC4)cc3CN21 (some centres undefined)	1 µM	22 µM	22		1.7 µM	
CN(C(=O)CCCOc1ccc2c(c1)NC1=NC(=O)CN1C2)C1CCCCC1	0.15 µM	26 µM	173		0.064 µM	
CN(C(=O)CCCS(=O)(=O)c1ccc2c(c1)CN1CC(=O)NC1=N2)C1CCCCC1	3.1 µM	58 µM	19		6.6 µM	
O=C1CN2Cc3cc(OCCCC(=O)N(Cc4ccccc4)Cc4ccccc4)ccc3N=C2N1						0.06 µM
COCCN(C(=O)CCCOc1ccc2c(c1)CN1CC(=O)NC1=N2)C1CCCCC1	0.0013 µM	0.105 µM	81	< 0.01 µM		
CN(C(=O)CCCOc1ccc2c(c1)CN1C(=N2)NC(=O)[C@@H]1CO)C1CCCCC1	0.0275 µM	15.5 µM	563	0.09 µM		
CN(C(=O)CCCOc1ccc2c(c1)CN1C(=N2)NC(=O)[C@H]1CO)C1CCCCC1	0.0185 µM	6.9 µM	373		0.072 µM	
CN(C(=O)CCCOc1cccc2c1CN1CC(=O)NC1=N2)C1CCCCC1	2 µM	60 µM	30	1.5 µM		
O=C1CN2Cc3cc(OCCCC(=O)N(CCCCCO)C4CCCCC4)ccc3N=C2N1	0.0049 µM	2.7 µM	551	0.0023 µM		
O=C1CN2Cc3cc(OCCCC(=O)N(CCN4CCOCC4)C4CCCCC4)ccc3N=C2N1	0.0041 µM	1 µM	243		0.032 µM	
CN(C(=O)CCCOc1ccc2c(c1)CN1CC(=O)NC1=N2)C1CCC(O)CC1 (centres undefined)	0.12 µM	25 µM	208		0.29 µM	
